# Test results: ChEMBL document CHEMBL4622834, “Synthesis and antiproliferative activity of sulfonamide-based peptidomimetic calpain inhibitors” (Bioorg Med Chem, 2020)
# pKi: −log10 of the molar value. Active and inactive are the calls of the source. No cut-off for these calls is given here. Where a SMILES comes first, the peptide text is derived from it. The star is where a group is joined. Cbz = O=C(OCc1ccccc1)*
# Tests used:
# PC-3 = assay: Antiproliferative activity against human PC3 cells assessed as inhibition of cell growth after 72 hrs by MTT assay; assay type: functional; details: PC-3, 72 h
# In short: (§1)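 Cells seeded at 2,000–15,000/well, exposed to drug for 72 h at 37 °C, 5% CO2; untreated wells as negative control. MTT (5 mg/mL) added for the final 2–4 h; plates spun, formazan dissolved in DMSO, A595. Percent survival vs concentration fitted by nonlinear regression for IC50. Triplicate. PC3 grown in RPMI-1640, DU145 in EMEM, each with 10% FBS; DU145 tested at 1 and 2 µM.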
# B16-F1 = assay: Antiproliferative activity against mouse B16-F1 cells assessed as inhibition of cell growth after 48 hrs by sulforhodamine B colorimetric assay; assay type: functional; details: B16-F1, 48 h
# In short: (§2)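 Melanoma cells in DMEM with 5% FBS, 1% penicillin/streptomycin, 0.05% insulin; 5000 cells/well in U-bottom wells. After 12 h medium changed and compound added at 8 concentrations for 48 h; Taxol positive control, cells plus medium as negative control. Fixed with 10% TCA, stained with 0.4% SRB in 1% acetic acid 30 min RT, dye released with 10 mM Tris base, A490. Triplicate, ±SEM.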
# A-375 = assay: Antiproliferative activity against human A375 cells assessed as inhibition of cell growth after 48 hrs by sulforhodamine B colorimetric assay; assay type: functional; details: A-375, 48 h; in short: as §2
# [1] = target: T1, Calpain-1 catalytic subunit (Sus scrofa, UniProt P35750); assay: Inhibition of mu-calpain in porcine erythrocyte using Suc-Leu-Tyr-AMC as substrate by microtiter plate assay based Dixon plot analysis
# T1 sequence (P35750 whole entry): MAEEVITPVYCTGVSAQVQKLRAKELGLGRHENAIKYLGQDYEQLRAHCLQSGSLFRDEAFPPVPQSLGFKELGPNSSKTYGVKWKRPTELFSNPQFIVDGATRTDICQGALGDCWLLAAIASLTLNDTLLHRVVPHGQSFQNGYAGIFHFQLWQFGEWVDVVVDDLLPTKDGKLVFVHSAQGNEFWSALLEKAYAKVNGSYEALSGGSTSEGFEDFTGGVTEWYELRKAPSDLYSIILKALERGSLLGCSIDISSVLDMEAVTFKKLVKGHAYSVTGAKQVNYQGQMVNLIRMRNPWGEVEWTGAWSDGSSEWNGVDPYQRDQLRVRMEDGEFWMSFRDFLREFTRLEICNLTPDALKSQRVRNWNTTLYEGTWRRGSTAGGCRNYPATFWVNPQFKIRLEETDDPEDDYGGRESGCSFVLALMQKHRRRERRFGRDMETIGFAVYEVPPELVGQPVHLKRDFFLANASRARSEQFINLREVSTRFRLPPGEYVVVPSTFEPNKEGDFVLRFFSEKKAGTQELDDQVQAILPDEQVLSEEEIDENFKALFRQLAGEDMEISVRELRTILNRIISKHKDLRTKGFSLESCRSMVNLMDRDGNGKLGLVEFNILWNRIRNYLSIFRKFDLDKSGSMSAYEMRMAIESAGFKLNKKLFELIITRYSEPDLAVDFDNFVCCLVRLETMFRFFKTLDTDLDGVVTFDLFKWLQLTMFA
# In short: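 Porcine erythrocyte µ-calpain (1 µg) in 50 mM Tris-HCl pH 7.4, 50 mM NaCl, 10 mM DTT, 1 mM EDTA, 1 mM EGTA, 5 mM CaCl2, with 0.2 mM or 1.0 mM Suc-Leu-Tyr-AMC and varying inhibitor in DMSO (2% total). Ki from Dixon plots of initial velocity (1/v vs inhibitor concentration), r above 0.95; no correction for slow binding or autolysis; mean of triplicates.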
# DU-145 [2] = assay: Antiproliferative activity against human DU145 cells assessed as inhibition of cell growth at 1 to 2 uM after 72 hrs by MTT assay; assay type: functional, cell-based; in short: as §1
# DU-145 [3] = assay: Antiinvasive activity against human DU145 cells assessed as inhibition of cell invasion after 48 hrs by matrigel cell invasion assay; assay type: functional, cell-based
# In short: (§3)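 DU-145 cells (20,000) seeded in serum-free medium with 1% BSA in upper chamber, 37 °C for 24 h; lower chamber 10% FBS as chemoattractant. Upper medium then replaced with serum-free medium with or without compound at 1.0, 1.5 or 2.0 µM. After 48 h, non-invading cells swabbed off; invading cells fixed, stained, counted. Triplicate; expressed as percentage of untreated cells.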
# DU-145 [4] = assay: Antiinvasive activity against human DU145 cells assessed as inhibition of cell invasion at 2 uM after 48 hrs by matrigel cell invasion assay; assay type: functional; details: DU-145, 48 h; in short: as §3
GI50 (PC-3) [µM],GI50 (B16-F1) [µM],GI50 (A-375) [µM],pKi [1],Structure (SMILES),Activity (DU-145 [2]),inhibition (DU-145 [3]),inhibition at 2 µM (DU-145 [4]) [%]
6.02,17.2,16,8.05,CC(C)C[C@H](NC(=O)[C@@H](NS(=O)(=O)c1ccc(/C=C/c2ccccc2)cc1)C(C)C)C(=O)C(N)=O,–,–,–
5.6,13.6,4.1,6.56,CC(C)C[C@@H](C=O)NC(=O)[C@@H]1CCCN1S(=O)(=O)c1ccc(/N=N/c2ccccc2)cc1,–,–,–
0.03,0.02,0.01,–,CC(=O)O[C@H]1C(=O)[C@@]2(C)[C@H]([C@H](OC(=O)c3ccccc3)[C@]3(O)C[C@H](OC(=O)[C@H](O)[C@@H](NC(=O)c4ccccc4)c4ccccc4)C(C)=C1C3(C)C)[C@]1(OC(C)=O)CO[C@@H]1C[C@@H]2O [PACLITAXEL],–,–,–
27.3,13.7,12.9,7.74,CC(C)C[C@@H](C=O)NC(=O)[C@@H](NS(=O)(=O)c1ccc(/N=N/c2ccccc2)cc1)C(C)C,–,–,–
24.1,18.7,22.2,7.80,CC(C)C[C@H](NC(=O)[C@@H](NS(=O)(=O)c1ccc(/N=N/c2ccccc2)cc1)C(C)C)C(=O)C(N)=O,inactive,Dose-dependent effect,80
23,10.3,9.4,7.85,CC(C)C[C@@H](C=O)NC(=O)[C@@H](NS(=O)(=O)c1ccc(/C=C/c2ccccc2)cc1)C(C)C,–,–,–

Structure (SMILES),GI50 (PC-3) [µM],GI50 (B16-F1) [µM],GI50 (A-375) [µM],pKi [1],Activity (DU-145 [2]),inhibition (DU-145 [3]),inhibition at 2 µM (DU-145 [4]) [%]
CC(C)[C@H](NC(=O)OCc1ccccc1)C(=O)N[C@H](C=O)Cc1ccccc1 (Cbz-Val-Phe-aldehyde),–,–,–,8.00,–,–,–
